# Experimental data published in the EternaBench riboswitch data.
# System: MS2 coat protein
# Test: apparent Kd, MS2 coat protein; higher = weaker binding; RNA-MaP array; FMN 200 µM where present
# Procedure, shortened: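 Two titrations, one without ligand and one with constant ligand, were run with SNAP-549-labelled MS2 coat protein from 0.7 or 1.5 nM, doubling to 3 µM. The targets were designs transcribed by stalled E. coli RNA polymerase on Illumina sequencing-chip clusters, in 100 mM Tris-HCl pH 7.5, 80 mM KCl, 4 mM MgCl2, BSA, DTT, yeast tRNA and Tween-20. The apparent Kd is the median of filtered per-cluster binding-curve fits, with green signal normalised to red-channel RNA signal and control-cluster median Fmax.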
# [1] = designed as: ON switch for flavin mononucleotide, no ligand
# [2] = ligand present: flavin mononucleotide, designed as: ON switch for flavin mononucleotide
# [3] = designed as: OFF switch for flavin mononucleotide, no ligand
# [4] = ligand present: flavin mononucleotide, designed as: OFF switch for flavin mononucleotide
Sequence,apparent Kd [1] [nM],apparent Kd [2] [nM],apparent Kd [3] [nM],apparent Kd [4] [nM]
ACAUAAAUUCGAGGAUAUCGGUGAUAAAGAAGACGAGAAGGCGAUUAAAGAGAGAUGGUUAUAGACAUGAGGAUCACCCAUGUA,28.6,22.8,–,–
ACUCGACAUGAGGAUCACCCAUGUGAGGAUAUCGUUAUUUACUUUGUUUAUAGUAUCUCGAGAAGGCACAUUUG,–,–,18.1,54.6
GUGAGGUCAGGAUAUGCAUGGCGGGACUUGCGUCGUGGCGUGCAGAAGGGACAUGAGGAUCACCCAUGUGGAGC,–,–,81.6,194
GCCUACUGGCGAGGAUAUUCUGUGCGGUUCCGGCUCGUGUCUGUUACAUGAGGAUCACCCAUGUGGGAGAAGGUGUCUGUGGCC,–,–,7.53,7.41
AGCACGAGAGGUGCUGUCUAACCACAUGAGGAUCACCCAUGUAAGGAUAUCGCGGCUAUCGGCAUCGAGAAGGUACAGGGAGCA,–,–,11.2,21.6
GCACAUGAUACAGGAUAUGUUUUGGAUUUUAUAUGCAGUUAUAAUUUUUUGACAGAAGGGUAUACAUGAGGAUCACCCAUGUGC,–,–,161,75
AGGUCAACCACAGGAUAUGGCUAGCAUAGCUAGCCAGAAGGGUGGUCGUAUCCAUGUAAAUACAUGAGGAUCACCCAUGUAUCC,283,79.1,–,–
CGAAAACCACAGAAGGCCCGGGACAUGAGGAUCACCCAUGUAGAAAGUGGGAGGAUAUGUGUACGCGGCGUGCUGACCUCGUGA,232,27.4,–,–
GAGAAGUCAGGAUAUGCUGCUCGUCACUUGCGUGAUGAGUAGCAGAAGGGACAUGAGGAUCACCCAUGUAAAGG,–,–,136,315
CCGGAAUAGCAGGAUAUAGGAGUCGAUAGACACCUAGAAGGGCUGACAUGAGGAUCACCCAUGUGUCCUACCGG,–,–,81.2,50.8
CUUUUGUGAGGAUAUGUGGCUUCGAUCGUGAGAUCGAGGCUACAGAAGGCACAUGAGGAUCACCCAUGUUCCUC,–,–,60.4,777
UAGAUCAAUACAGGAUAUGGUGACGCACAUGAGGAUCACCCAUGUCCGCAGCGUGCUCAGCACGCCCAGAAGGGUAUUGAUUCG,786,80.1,–,–
GCUGUGGCAUGAGGAUAUGGUCAGGUUUCCUGACCAGAAGGCAUGUCAAUAGACAUGAGGAUCACCCAUGUAGUUAACACAGCA,514,45.9,–,–
UUUAUUAAUUAGAAGGCUUGAUGAAUUACAAUAGACAUGAGGAUCACCCAUGUGUAUUCAUGUCAAGAGGAUAUAGUCAUAUAU,11.3,6.38,–,–
GGAUGGACCCAGAAGGGCAGAUUCCGAGGGAUUUGAGAUGAGCGGAUAUGUAGGAUAUGGGUGGACAUGAGGAUCACCCAUGUC,231,46.6,–,–
CGAGUGUAAGGAUAUUCGGCGCCAGGGAACGACCUGGCGUAGAAGAAGGUACAUGAGGAUCACCCAUGUGGUUA,–,–,178,18.6
CGACAGCACACAGGAUAUCCUCGACUUUGUCGAGGAGAAGGGUGUAAACAUGAGGAUCACCCAUGUAUGCUGUCGAAAUUUAAU,308,30.7,–,–
CCAUGACAAAGUCAUGGUUAACGAACAUGAGGAUCACCCAUGUAGGAUAUGCUACUCAAAGAGUAGCAGAAGGACAUGUGCCUU,–,–,34.3,259
AUGACGGCAGGAUAUACAUGAGGAUCACCCAUGUAAAUUUUUCGUUUACCUUGACCGUGUAGAAGGGCCCAACC,–,–,14.5,16.1
GGAAAACAUGAGGAUCACCCAUGUGAGGAUAUCGAUGUCCAAAAAGAGGUGCGGGACUCGAGAAGGCACUUGGA,–,–,55.1,54
AUUAGGUCAGGAUAUACAUGAGGAUCACCCAUGUAGGUGGAACCUUUAUCGGGUGACCGUAGAAGGGACAUCAA,–,–,41.1,76.3
AAAUUAAGAAGAGGAUAUUGACAUGAGGAUCACCCAUGUAUUUGGGAAUGUUUACUGAAUUCUUACGAGAAGGUUUACGAACUU,–,–,191,132
AAUUGGAUGCAGAAGGCAUGGACGACUCGUCACAUUAACAUGAGGAUCACCCAUGUCAAAAUACAUGAGGAUAUGCAUCCUAAA,140,12,–,–
GCGAUUUUGUAAGGAUAUACACGAGUUUUAAGUGUAGAAGGUACUUACAUGAGGAUCACCCAUGUAUUAAUGUUUAAUAGUCGC,8.5,6.84,–,–
AAACAUGUCCGAGGAUAUCUGGAAACAUUUCCAAGAGAAGGCGGACAUGAGGAUCACCCAUGUCUCUCCUCAUCACAUCCAAGU,–,–,9.27,79.3
UUAUUAUAUGUAGGAUAUGCAUAUUGUUGUUAUGCAGAAGGACAUGAGGAUCACCCAUGUAUAUUAUUGUUAUAUAUUAUAUAU,–,–,23.4,36.7
UUGGACGUCGUAUGAUAUGUAGGAUAUUCCUACAUGAGGAUCACCCAUGUUGACAUGGAAGAAGGACAGAAGGACGAUGUCCAU,192,6.74,–,–
